The text below walks through data of PubChem BioAssay AID588365 (Broad Institute, 2011).

Activity calls are given as the source filed them.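 Rule for the calls: active = compounds lowering cell ATP signal whose fitted half-maximal concentration is at most ten times the top tested dose; inconclusive = flat curve losing 30 to 70 percent, or poor fit; inactive = the rest.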

Tested on in one assay: not listed separately
The experiment in a line: HeLa cell cytotoxicity, dose response, cytotoxicity control, CellTiter-Glo, 24 h, dry powder (AID 588365). As to conditions: HeLa viability, CellTiter-Glo ATP luminescence, 24 h; at 35 µM (top of the series). The procedure, abridged:
(§1)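 Assay system: human HeLa cell line, viability by cellular ATP; buffer or medium: phenol-red-free DMEM, 10% FBS; dosing: compound concentration series, added one day after seeding; times: 24 h compound exposure, 37 °C, then 10 min reagent, RT; technique: CellTiter-Glo ATP luminescence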
In general terms: In ATP-based viability assays light output follows the ATP content of the culture.
In the case of `Nc1c(C(=O)Nc2ccccc2F)sc2nc(Cc3ccccc3)cc(C(F)(F)F)c12`, the activity change, negative = cytotoxicity is 0.381% (inactive).

Regarding `CSc1ccc(/C=N/Nc2cccc(C(=O)O)c2)cc1`, the activity change, negative = cytotoxicity is -3.96% (inactive).

Turning to `O=C1/C(=C/c2ccco2)Oc2c1ccc(O)c2CN1CCCCC1`, the activity change, negative = cytotoxicity was 4.06% (inactive).

With `Nc1c(/C=C2\C=CC(=O)C(O)=C2)c(=O)nc2sc(CC(=O)N3CCCCC3)nn12`, the activity change, negative = cytotoxicity was -8.24% (inactive).

For the molecule `O=C(O)CCCCCn1c(SCC(=O)c2ccc(O)c(O)c2)nc2ccsc2c1=O`, the activity change, negative = cytotoxicity was -3.5% (inactive).

As for `CC1(C)[C@@H](O[C@H]2O[C@H](C(=O)O)[C@@H](O)[C@H](O)[C@H]2O[C@@H]2O[C@H](C(=O)O)[C@@H](O)[C@H](O)[C@H]2O)CC[C@]2(C)[C@H]3C(=O)C=C4[C@@H]5C[C@@](C)(C(=O)O)CC[C@]5(C)CC[C@@]4(C)[C@]3(C)CC[C@@H]12`, the activity change, negative = cytotoxicity was -1.78% (inactive).

In the case of `CC1=NN(c2cccc(C(=O)O)c2)C(=O)/C1=C\C=C\c1ccco1`, the activity change, negative = cytotoxicity is -14.3% (inactive).

As for `Clc1ccc(-c2nnc3sc(-c4ccc(Br)o4)nn23)cc1`, the activity change, negative = cytotoxicity was -0.723% (inactive).

As to `O=C(O)CC(C(=O)O)N1C(=O)/C(=C/C=C/c2ccco2)SC1=S` (stereo unspecified), the activity change, negative = cytotoxicity is 4.8% (inactive).

As for `CN(C)S(=O)(=O)c1cc(C(=O)NC2CCSc3ccccc32)ccc1Cl` (stereo unspecified), the activity change, negative = cytotoxicity was -9.03% (inactive).

With `COC(=O)c1ccccc1NC(=O)CCS(=O)(=O)c1ccc(Br)cc1`, the activity change, negative = cytotoxicity is -2.03% (inactive).

Take `CCC(=O)Oc1ccc2c(c1)O/C(=C\c1ccco1)C2=O`: the activity change, negative = cytotoxicity was -1.46% (inactive).

On to `O=C(O)C1Nc2c(O)cc(Cl)c([N+](=O)[O-])c2C2C=CCC12` (stereo unspecified), for which the activity change, negative = cytotoxicity is -4.48% (inactive).

In the case of `O=C1CCCC(O)=C1N=Nc1ccc(C(=O)O)cc1`, the activity change, negative = cytotoxicity was -7.5% (inactive).

Another assay relates to HeLa viability, CellTiter-Glo ATP luminescence, 24 h. The description is as above.
Conditions: not given
The procedure, abridged: as §1
`O=C(O)CCNc1ccc(NCCC(=O)O)c2c1C(=O)c1ccccc1C2=O`: the AC50 was 36.1 µM.

`O=c1c(O)cccc2cc(O)c(O)c(O)c12`: the concentration at half-maximal activity (AC50) was 16.1 µM.

As a reminder, the AC50 is the concentration giving half of the maximal activity seen.
